What all share (format): functional
Assay [1] concerns Aphis craccivora. The experiment in a line: Ratio of LC50 of ethiprole to LC50 of test compound against Aphis craccivora (cowpea aphid) infested tender soybean shoots exposed to test compound solution assessed as insect mortality measured 24 hr post compound treatment.
The subject of assay [2] is Plutella xylostella. The experiment in a line: Insecticidal activity against Plutella xylostella (diamondback moth) grown on compound pre-treated fresh cabbage leaves assessed as insect mortality at 50 mg/kg measured 3 days post compound treatment by leaf-dip method. Summed up: (§1)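 Leaf-dip stomach-toxicity assay on laboratory-reared diamondback moth. Test solutions came from a 200 mg L^-1 stock in dimethylformamide, diluted with water containing TW-20. Control leaves were treated with water and dimethylformamide. Tests were held at 25±1 °C, percentage mortality was scored 3 days after treatment, and each treatment was run three times.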

For assay [3], the system named is Plutella xylostella. The experiment in a line: Insecticidal activity against Plutella xylostella (diamondback moth) grown on compound pre-treated fresh cabbage leaves assessed as insect mortality at 25 mg/kg measured 3 days post compound treatment by leaf-dip method. To be noted: Plutella xylostella. Summed up:
as §1

Assay [4] has as its system Plutella xylostella. Description: Insecticidal activity against Plutella xylostella (diamondback moth) grown on compound pre-treated fresh cabbage leaves assessed as insect mortality at 100 mg/kg measured 3 days post compound treatment by leaf-dip method. Summed up:
as §1

Assay [5] deals with Plutella xylostella. The experiment in a line: Insecticidal activity against Plutella xylostella (diamondback moth) grown on compound pre-treated fresh cabbage leaves assessed as insect mortality at 5 mg/kg measured 3 days post compound treatment by leaf-dip method. To be noted: Plutella xylostella. The procedure, abridged:
as §1

In assay [6] the test system is Aphis craccivora. The experiment in a line: Insecticidal activity against Aphis craccivora (cowpea aphid) infested tender soybean shoots exposed to 100 mg/kg test compound solution assessed as insect mortality measured 24 hr post compound treatment. The procedure, abridged: (§2)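 Soybean tender shoots carrying 60 aphids were dipped in test solutions. Solutions were made from a 200 mg L^-1 stock in dimethylformamide, diluted with water containing TW-20. Insects were laboratory-reared, tests were held at 25±1 °C, and mortality was scored.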

The test system of assay [7] is Aphis craccivora. Description: Insecticidal activity against Aphis craccivora (cowpea aphid) infested tender soybean shoots exposed to 25 mg/kg test compound solution assessed as insect mortality measured 24 hr post compound treatment. The procedure, abridged:
as §2

For assay [8], the system named is Aphis craccivora. Description: Insecticidal activity against Aphis craccivora (cowpea aphid) infested tender soybean shoots exposed to 50 mg/kg test compound solution assessed as insect mortality measured 24 hr post compound treatment. The procedure, abridged:
as §2

In assay [9] the test system is Culex pipiens pallens. Description: Insecticidal activity against Culex pipiens pallens (mosquito) assessed as insect mortality at 25 ug/kg measured 1 day post compound treatment. To be noted: 24 h. Summed up:
(§3)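 Fourth-instar Culex pipiens pallens larvae, 20 per test, were laboratory-reared and placed in 100 mL of test solution made by adding 1 mL of compound dilution to 99 mL of water. Tests were held at 25±1 °C, percentage mortality was scored 1 day after treatment, and each test was run three times.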

The subject of assay [10] is Aphis craccivora. The experiment in a line: Insecticidal activity against Aphis craccivora (cowpea aphid) infested tender soybean shoots exposed to 5 mg/kg test compound solution assessed as insect mortality measured 24 hr post compound treatment. To be noted: Aphis craccivora, 24 h. The procedure, abridged: as §2
For assay [11], the system named is Aphis craccivora. The experiment in a line: Insecticidal activity against Aphis craccivora (cowpea aphid) infested tender soybean shoots exposed to 200 mg/kg test compound solution assessed as insect mortality measured 24 hr post compound treatment. Summed up: as §2
Assay [12] relates to Culex pipiens pallens. The experiment in a line: Insecticidal activity against Culex pipiens pallens (mosquito) assessed as insect mortality at 100 ug/kg measured 1 day post compound treatment. Particulars: Culex pipiens, 24 h. The procedure, abridged: as §3
Assay [13] concerns Plutella xylostella. Description: Insecticidal activity against Plutella xylostella (diamondback moth) grown on compound pre-treated fresh cabbage leaves assessed as insect mortality at 200 mg/kg measured 3 days post compound treatment by leaf-dip method. The procedure, abridged:
as §1

Assay [14] deals with Plutella xylostella. Description: Insecticidal activity against Plutella xylostella (diamondback moth) grown on compound pre-treated fresh cabbage leaves assessed as insect mortality at 2.5 mg/kg measured 3 days post compound treatment by leaf-dip method. Summed up:
as §1

Assay [15] concerns Culex pipiens pallens. The experiment in a line: Insecticidal activity against Culex pipiens pallens (mosquito) assessed as insect mortality at 50 ug/kg measured 1 day post compound treatment. Particulars: 24 h. The procedure, abridged:
as §3

In assay [16] the test system is Plutella xylostella. Description: Insecticidal activity against Plutella xylostella (diamondback moth) grown on compound pre-treated fresh cabbage leaves assessed as insect mortality at 10 mg/kg measured 3 days post compound treatment by leaf-dip method. To be noted: Plutella xylostella. The procedure, abridged: as §1
Assay [17] concerns Aphis craccivora. The experiment in a line: Insecticidal activity against Aphis craccivora (cowpea aphid) infested tender soybean shoots exposed to test compound solution assessed as insect mortality measured 24 hr post compound treatment. The procedure, abridged:
as §2

Assay [18] relates to Aphis craccivora. Description: Insecticidal activity against Aphis craccivora (cowpea aphid) infested tender soybean shoots exposed to 2.5 mg/kg test compound solution assessed as insect mortality measured 24 hr post compound treatment. To be noted: Aphis craccivora, 24 h. Summed up:
as §2

Assay [19] deals with Aphis craccivora. Description: Insecticidal activity against Aphis craccivora (cowpea aphid) infested tender soybean shoots exposed to 10 mg/kg test compound solution assessed as insect mortality measured 24 hr post compound treatment. Particulars: Aphis craccivora, 24 h. The procedure, abridged: as §2
Assay [20] relates to Culex pipiens pallens. The experiment in a line: Insecticidal activity against Culex pipiens pallens (mosquito) assessed as insect mortality at 5 ug/kg measured 1 day post compound treatment. To be noted: 24 h. Summed up:
as §3

The test system of assay [21] is Mythimna separata. Description: Insecticidal activity against Mythimna separata (Oriental armyworm) grown on compound pre-treated corn leaves assessed as insect mortality at 200 mg/kg measured 3 days post compound treatment by leaf-dip method.
The subject of assay [22] is Culex pipiens pallens. The experiment in a line: Insecticidal activity against Culex pipiens pallens (mosquito) assessed as insect mortality at 10 ug/kg measured 1 day post compound treatment. Particulars: 24 h. Summed up:
as §3

Each structure is given as a SMILES string.

What is called mortality is the percentage killed. For the compound `CCCOC(Nc1c([S+]([O-])CC)c(C#N)nn1-c1c(Cl)cc(C(F)(F)F)cc1Cl)C(Cl)(Cl)Cl` (configuration not stated), the RatioLC50 in assay [1] amounted to 7.9. For the same compound, the mortality at 50 mg/kg in assay [2] and in assay [8] was 100% in each case. The mortality at 25 mg/kg in assay [3] was 87%; in assay [7], 100%. Besides, the mortality at 100 mg/kg in assay [4] and in assay [6] was 100% throughout. For the same compound, the results for the mortality at 5 mg/kg in assay [5] and in [10] were 27% and 100%, respectively. Also, the mortality at 0.025 mg/kg in [9] was 0%. The mortality at 200 mg/kg in [11] and in [13] was 100% each time. Besides, the mortality at 0.1 mg/kg in assay [12] was 100%. Also, the mortality at 2.5 mg/kg in [14] worked out at 0%; in assay [18], 89%. In assay [15], the mortality at 0.05 mg/kg was found to be 100%. Moreover, the mortality at 10 mg/kg in assay [16] worked out at 44%; in [19] it was 100%. In addition, the LC50 in assay [17] turned out to be 1.4873 mg/kg.
`COC(Nc1c([S+](C)[O-])c(C#N)nn1-c1c(Cl)cc(C(F)(F)F)cc1Cl)C(Cl)(Cl)Cl` (configuration not stated): the RatioLC50 in assay [1] is given as 4.2. Besides, the mortality at 50 mg/kg in assay [2] and in assay [8] was 100% in each case. For the same compound, the mortality at 25 mg/kg in assay [3] and in assay [7] was 100% throughout. Also, the mortality at 100 mg/kg in assay [4] and in [6] was 100% in each case. Further, the mortality at 5 mg/kg in assay [5] and in assay [10] was 88% in each case. The mortality at 200 mg/kg in [11] and in [13] was 100% throughout. The mortality at 0.1 mg/kg in assay [12] amounted to 100%. Further, the mortality at 2.5 mg/kg in [14] came out at 34%; in assay [18], 0%. Besides, in assay [15], the mortality at 0.05 mg/kg came out at 50%. For the same compound, the figures for the mortality at 10 mg/kg in [16] and in assay [19] were 91% and 100%, respectively. The LC50 in assay [17] was 2.8848 mg/kg.
As for `CCSc1c(C#N)nn(-c2c(Cl)cc(C(F)(F)F)cc2Cl)c1NC(OCCF)C(Cl)(Cl)Cl` (configuration not stated), the mortality at 0.005 mg/kg in [20] came to 0%. In addition, the mortality at 50 mg/kg in [2] and in [8] was 100% in each case. The mortality at 25 mg/kg in [3] is 100%; in [7] it was 29%. Further, the mortality at 100 mg/kg in assay [4] and in assay [6] was 100% in each case. Further, the mortality at 5 mg/kg in assay [5] and in assay [10] was 0% throughout. The mortality at 0.025 mg/kg in assay [9] is 100%. Further, the mortality at 200 mg/kg in assay [11] was 100%; in [13] it was 100%; in assay [21] it was 20%. For the same compound, in assay [12], the mortality at 0.1 mg/kg was 100%. Also, in assay [15], the mortality at 0.05 mg/kg amounted to 100%. Besides, the mortality at 10 mg/kg stood at 29% in assay [16] and 11% in assay [19]. Further, the mortality at 0.01 mg/kg in [22] was 100%.
Regarding `CC[S+]([O-])c1c(C#N)nn(-c2c(Cl)cc(C(F)(F)F)cc2Cl)c1N` (configuration not stated) [ETHIPROLE], the mortality at 50 mg/kg in assay [2] and in [8] was 100% throughout. Further, the mortality at 25 mg/kg in assay [3] stood at 69%; in assay [7] it was 100%. Further, the mortality at 100 mg/kg in [4] and in assay [6] was 100% throughout. Further, the mortality at 5 mg/kg in assay [5] and in assay [10] was 0% throughout. Besides, in assay [9], the mortality at 0.025 mg/kg stood at 50%. The mortality at 200 mg/kg in assay [11] came out at 100%; in [13], 100%; in [21], 0%. The mortality at 0.1 mg/kg in assay [12] came to 100%. Moreover, the mortality at 0.05 mg/kg in assay [15] came to 100%. Besides, the values for the mortality at 10 mg/kg in assay [16] and in assay [19] were 23% and 31%, respectively. For the same compound, in assay [17], the LC50 was found to be 11.7263 mg/kg.

These data come from ChEMBL document CHEMBL3044673, “Design, synthesis and insecticidal activity of novel phenylpyrazoles containing a 2,2,2-trichloro-1-alkoxyethyl moiety” (2010).
